Results taken from article PMC9291915 (British Journal of Clinical Pharmacology, 2021).

Key:
[1] = cited from earlier work
[2] = cited from earlier work; remark: listed apart in the source
[3] = Clinical pharmacokinetics of treosulfan in plasma and urine; type: in vivo, human; settings: for AUC / half-life: human, plasma, intravenous; for AUC: 14 g/m^2, AUC; for half-life: 14 g/m^2, apparent half‐life, median
CYP2C8 = molecular target: T1, CYP2C8 (Homo sapiens, UniProt P10632); test: Cytochrome P450 inhibition; type: in vitro ADME; settings: substrate paclitaxel; any pre-incubation condition
T1 sequence (P10632 1-490): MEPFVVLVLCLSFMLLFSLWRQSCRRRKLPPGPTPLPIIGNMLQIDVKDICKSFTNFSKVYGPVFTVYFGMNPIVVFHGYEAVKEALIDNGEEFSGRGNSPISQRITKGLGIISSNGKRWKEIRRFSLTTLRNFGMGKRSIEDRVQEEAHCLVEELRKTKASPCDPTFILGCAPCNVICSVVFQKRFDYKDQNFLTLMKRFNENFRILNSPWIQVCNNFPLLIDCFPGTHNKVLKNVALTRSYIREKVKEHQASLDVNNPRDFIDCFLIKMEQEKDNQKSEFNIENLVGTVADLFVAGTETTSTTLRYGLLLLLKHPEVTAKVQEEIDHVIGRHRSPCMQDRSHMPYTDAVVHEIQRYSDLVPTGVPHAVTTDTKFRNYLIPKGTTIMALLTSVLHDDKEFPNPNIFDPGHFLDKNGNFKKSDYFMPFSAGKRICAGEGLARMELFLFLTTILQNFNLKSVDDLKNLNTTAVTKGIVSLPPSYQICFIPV
Method in brief: (§1)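 Human liver microsomes (0.25 mg/mL final) were pre-incubated with the test compound at six concentrations (40 to 10 000, in water) for 30 min without or with NADPH, or with 0 min pre-incubation. Probe substrate and NADPH (1 mM) were then added (final DMSO 0.05%) and incubated 5 min at 37 °C. Isoform-specific time-dependent inhibitors served as positive controls. IC50 per condition was derived from the decrease in metabolite formation versus vehicle control.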

CYP2D6 = CYP2D6 (Homo sapiens, UniProt P10635); test: Cytochrome P450 inhibition; type: in vitro ADME; settings: substrate dextromethorphan; any pre-incubation condition
Sequence of CYP2D6 (P10635 whole entry): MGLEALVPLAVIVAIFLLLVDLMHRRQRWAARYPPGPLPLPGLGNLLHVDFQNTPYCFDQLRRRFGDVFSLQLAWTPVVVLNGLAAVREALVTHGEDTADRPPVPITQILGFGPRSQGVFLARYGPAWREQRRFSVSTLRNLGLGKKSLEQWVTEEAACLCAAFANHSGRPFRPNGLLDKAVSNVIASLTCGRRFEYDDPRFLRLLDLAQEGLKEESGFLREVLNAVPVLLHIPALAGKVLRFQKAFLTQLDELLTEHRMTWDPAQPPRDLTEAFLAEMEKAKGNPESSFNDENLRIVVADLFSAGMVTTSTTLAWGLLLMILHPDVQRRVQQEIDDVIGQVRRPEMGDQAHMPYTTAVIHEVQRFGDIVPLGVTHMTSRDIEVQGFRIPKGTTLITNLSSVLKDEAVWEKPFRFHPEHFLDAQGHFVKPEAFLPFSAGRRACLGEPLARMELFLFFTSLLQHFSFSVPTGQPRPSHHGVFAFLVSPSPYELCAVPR
Method in brief: as §1

CYP2C9 = CYP2C9 (Homo sapiens, UniProt P11712); test: Cytochrome P450 inhibition; type: in vitro ADME; settings: substrate diclofenac; any pre-incubation condition
Sequence of CYP2C9 (P11712 whole entry): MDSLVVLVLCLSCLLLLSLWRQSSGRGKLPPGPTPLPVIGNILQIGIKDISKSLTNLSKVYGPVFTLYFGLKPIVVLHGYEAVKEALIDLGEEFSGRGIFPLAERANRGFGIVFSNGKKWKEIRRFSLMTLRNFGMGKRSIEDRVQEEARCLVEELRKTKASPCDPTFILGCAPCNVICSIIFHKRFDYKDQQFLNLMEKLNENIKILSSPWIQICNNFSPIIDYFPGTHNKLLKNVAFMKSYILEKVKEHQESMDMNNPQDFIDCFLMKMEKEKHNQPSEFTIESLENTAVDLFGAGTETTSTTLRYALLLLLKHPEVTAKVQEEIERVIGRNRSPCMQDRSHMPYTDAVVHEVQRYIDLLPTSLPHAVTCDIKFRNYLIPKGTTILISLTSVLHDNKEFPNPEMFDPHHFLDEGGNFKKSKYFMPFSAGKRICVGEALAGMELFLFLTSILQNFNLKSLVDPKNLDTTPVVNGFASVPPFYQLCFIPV
Method in brief: as §1

CYP1A2 = molecular target: T2, CYP1A2 (Homo sapiens, UniProt P05177); test: Cytochrome P450 inhibition; type: in vitro ADME; settings: substrate phenacetin; any pre-incubation condition
T2 sequence (P05177 1-516): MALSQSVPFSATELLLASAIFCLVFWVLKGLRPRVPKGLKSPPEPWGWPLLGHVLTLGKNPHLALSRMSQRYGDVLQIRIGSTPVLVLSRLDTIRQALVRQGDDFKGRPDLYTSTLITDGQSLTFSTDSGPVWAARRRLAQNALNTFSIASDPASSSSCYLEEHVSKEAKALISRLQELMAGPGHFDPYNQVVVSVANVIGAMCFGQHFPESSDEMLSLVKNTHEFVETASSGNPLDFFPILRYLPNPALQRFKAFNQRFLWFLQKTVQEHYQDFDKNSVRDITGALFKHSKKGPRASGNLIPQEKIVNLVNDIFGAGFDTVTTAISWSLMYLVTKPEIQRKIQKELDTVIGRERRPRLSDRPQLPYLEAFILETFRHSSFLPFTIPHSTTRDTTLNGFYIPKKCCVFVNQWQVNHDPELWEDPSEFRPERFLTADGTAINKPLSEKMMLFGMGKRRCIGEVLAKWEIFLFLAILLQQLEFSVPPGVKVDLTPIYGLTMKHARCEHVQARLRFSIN
Method in brief: as §1

[4] = cited from earlier work; remark: listed apart in the source
CYP2C19 = CYP2C19 (Homo sapiens, UniProt P33261); test: Cytochrome P450 inhibition; type: in vitro ADME
Sequence of CYP2C19 (P33261 whole entry): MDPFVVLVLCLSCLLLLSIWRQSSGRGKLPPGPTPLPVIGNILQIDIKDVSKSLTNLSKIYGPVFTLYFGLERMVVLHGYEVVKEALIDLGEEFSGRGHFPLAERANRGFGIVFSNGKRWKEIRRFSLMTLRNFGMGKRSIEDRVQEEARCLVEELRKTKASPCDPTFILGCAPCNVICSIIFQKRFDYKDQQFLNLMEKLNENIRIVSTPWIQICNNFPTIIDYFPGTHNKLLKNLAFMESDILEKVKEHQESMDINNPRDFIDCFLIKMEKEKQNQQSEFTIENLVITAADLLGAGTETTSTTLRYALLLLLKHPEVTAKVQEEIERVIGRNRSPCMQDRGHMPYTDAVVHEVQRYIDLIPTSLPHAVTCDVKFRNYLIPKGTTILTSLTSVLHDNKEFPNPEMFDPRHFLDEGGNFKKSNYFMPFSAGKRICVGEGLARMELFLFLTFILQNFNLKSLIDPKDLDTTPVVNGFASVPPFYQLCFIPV
Method in brief: as §1

P-gp = P-gp (Homo sapiens, UniProt P08183); type: in vitro ADME
Sequence of P-gp (P08183 whole entry): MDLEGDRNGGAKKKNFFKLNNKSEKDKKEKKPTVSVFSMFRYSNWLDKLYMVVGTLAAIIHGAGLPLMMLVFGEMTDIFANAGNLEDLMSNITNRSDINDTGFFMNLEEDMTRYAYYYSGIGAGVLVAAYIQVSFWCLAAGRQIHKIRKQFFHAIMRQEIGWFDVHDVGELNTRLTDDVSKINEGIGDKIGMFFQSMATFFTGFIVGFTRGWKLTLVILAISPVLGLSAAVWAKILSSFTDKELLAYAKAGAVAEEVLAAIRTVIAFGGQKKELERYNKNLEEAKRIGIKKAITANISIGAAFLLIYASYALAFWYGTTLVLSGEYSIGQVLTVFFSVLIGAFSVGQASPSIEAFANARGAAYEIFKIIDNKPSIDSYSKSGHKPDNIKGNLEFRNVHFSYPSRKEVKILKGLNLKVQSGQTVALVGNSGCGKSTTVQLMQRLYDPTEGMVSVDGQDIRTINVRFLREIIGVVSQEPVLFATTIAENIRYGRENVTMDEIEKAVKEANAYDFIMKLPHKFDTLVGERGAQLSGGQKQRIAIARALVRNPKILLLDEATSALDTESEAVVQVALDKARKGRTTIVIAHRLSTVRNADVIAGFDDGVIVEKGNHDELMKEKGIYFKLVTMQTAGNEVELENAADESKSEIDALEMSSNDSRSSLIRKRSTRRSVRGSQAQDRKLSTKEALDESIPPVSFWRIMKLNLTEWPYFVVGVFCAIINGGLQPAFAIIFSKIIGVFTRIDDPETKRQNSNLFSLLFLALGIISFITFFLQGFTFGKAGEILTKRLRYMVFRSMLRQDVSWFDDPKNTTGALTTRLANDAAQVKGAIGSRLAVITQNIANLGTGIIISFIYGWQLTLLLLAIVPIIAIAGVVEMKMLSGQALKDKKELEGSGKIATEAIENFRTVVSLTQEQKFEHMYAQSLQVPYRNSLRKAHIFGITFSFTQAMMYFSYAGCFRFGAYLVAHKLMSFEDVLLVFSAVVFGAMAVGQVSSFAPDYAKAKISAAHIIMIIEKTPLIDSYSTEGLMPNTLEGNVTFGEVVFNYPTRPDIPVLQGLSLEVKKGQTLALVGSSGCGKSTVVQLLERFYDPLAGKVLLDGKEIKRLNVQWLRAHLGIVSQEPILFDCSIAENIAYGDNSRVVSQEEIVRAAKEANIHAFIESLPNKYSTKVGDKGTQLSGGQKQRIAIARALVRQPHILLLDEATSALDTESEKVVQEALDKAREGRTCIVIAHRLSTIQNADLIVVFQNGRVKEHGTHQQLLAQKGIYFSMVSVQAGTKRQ
Method in brief: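 Bidirectional transport of loperamide was measured in a cell test system without and with a concentration range of the test compound; cyclosporin A was the control inhibitor. Papp = (dQ/dt)/(A×C0). Per replicate, A→B Papp was subtracted from B→A Papp to give net secretory flux. This was expressed as % of mean vehicle-control activity and fitted for IC50. Ki = IC50/(1+[S]×fu/Km), using loperamide Km 36.2.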

CYP3A4 = CYP3A4 (Homo sapiens, UniProt P08684); test: Cytochrome P450 inhibition; type: in vitro ADME
Sequence of CYP3A4 (P08684 whole entry): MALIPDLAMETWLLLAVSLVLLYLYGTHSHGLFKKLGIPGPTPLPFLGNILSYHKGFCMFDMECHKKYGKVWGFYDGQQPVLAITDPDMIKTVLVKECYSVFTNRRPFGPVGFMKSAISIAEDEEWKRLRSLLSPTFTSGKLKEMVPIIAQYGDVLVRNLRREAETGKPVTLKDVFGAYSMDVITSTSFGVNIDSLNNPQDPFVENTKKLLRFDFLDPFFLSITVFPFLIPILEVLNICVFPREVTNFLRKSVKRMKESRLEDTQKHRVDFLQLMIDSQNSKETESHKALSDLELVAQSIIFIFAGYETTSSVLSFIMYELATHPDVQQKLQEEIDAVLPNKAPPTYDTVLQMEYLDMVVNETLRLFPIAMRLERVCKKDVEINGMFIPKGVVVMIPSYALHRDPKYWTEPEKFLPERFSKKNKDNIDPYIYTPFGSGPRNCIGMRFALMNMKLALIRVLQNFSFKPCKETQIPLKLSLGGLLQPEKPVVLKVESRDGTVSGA
Method in brief: as §1

CYP2B6 = molecular target: T3, CYP2B6 (Homo sapiens, UniProt P20813); test: Cytochrome P450 inhibition; type: in vitro ADME; settings: substrate bupropion; any pre-incubation condition
T3 sequence (P20813 1-491): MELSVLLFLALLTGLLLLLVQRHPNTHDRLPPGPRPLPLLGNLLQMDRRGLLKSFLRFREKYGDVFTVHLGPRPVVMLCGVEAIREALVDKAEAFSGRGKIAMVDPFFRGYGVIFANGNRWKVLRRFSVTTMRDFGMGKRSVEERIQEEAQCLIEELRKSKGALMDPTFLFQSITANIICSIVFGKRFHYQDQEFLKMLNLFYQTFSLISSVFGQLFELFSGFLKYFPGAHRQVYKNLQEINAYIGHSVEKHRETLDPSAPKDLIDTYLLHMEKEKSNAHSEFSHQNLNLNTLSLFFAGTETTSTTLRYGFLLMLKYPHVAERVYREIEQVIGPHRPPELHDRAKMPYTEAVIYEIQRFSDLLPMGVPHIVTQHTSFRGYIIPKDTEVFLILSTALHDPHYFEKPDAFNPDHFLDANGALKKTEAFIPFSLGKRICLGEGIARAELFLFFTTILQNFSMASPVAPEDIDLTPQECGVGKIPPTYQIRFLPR
Method in brief: as §1

Question: For `CS(=O)(=O)OC[C@H](O)[C@@H](O)COS(C)(=O)=O` [treosulfan, L‐threitol‐1,4‐bis‐methanesulfonate], which “Log P O:W” value [1] is on record?
Answer: The value was −1.58.

Question: And the “GFR fraction, literature” value [2]?
Answer: The value was “Estimated (literature[20]: 0.41 ± 0.22)”.

Question: And the AUC ([3]; day −4, patients)?
Answer: The AUC was 1450 µg·h/mL.

Question: And the AUC ([3]; day −6, patients)?
Answer: The AUC was 1420 µg·h/mL.

Question: What about the half-life ([3]; day −4, patients) of the same compound?
Answer: The half-life was 1.93 h.

Question: What about the half-life ([3]; day −6, patients) of the same compound?
Answer: The half-life was 1.86 h.

Question: What about the “administered dose excreted in urine” value ([3]; patients) of the same compound?
Answer: Its value is “About 40%”.

Question: And the “rate at which dose was excreted in urine” value ([3]; patients, CV% = 31.98%)?
Answer: Its value is 130.38 mL/min.

Question: And the “inhibition of CYP2C8” value (CYP2C8)?
Answer: Its value is “did not inhibit”.

Question: What about the “inhibition of CYP2D6” value (CYP2D6) of the same compound?
Answer: The value was “did not inhibit”.

Question: What about the “inhibition of CYP2C9” value (CYP2C9) of the same compound?
Answer: Its value is “did not inhibit”.

Question: And the “inhibition of CYP1A2” value (CYP1A2)?
Answer: Its value is “did not inhibit”.

Question: And the “B:P (blood‐plasma ratio)” value [4]?
Answer: Its value is 0.88.

Question: And the IC50 (CYP2C19)?
Answer: The IC50 was 972 µM.

Question: And the Ki (CYP2C19)?
Answer: Its Ki is 778 µM.

Question: What about the Ki (P-gp) of the same compound?
Answer: Its Ki is 1770 µM.

Question: And the IC50 (P-gp; human, in vitro cell test system (cell line not given), probe loperamide)?
Answer: The IC50 was over 1000 µM.

Question: What about the IC50 (CYP3A4) of the same compound?
Answer: The IC50 was 1870 µM.

Question: What about the Ki (CYP3A4) of the same compound?
Answer: Its Ki is 1210 µM.

Question: And the “inhibition of CYP3A4 using testosterone as the substrate” value (CYP3A4; 40 to 10 000 μM treosulfan, any pre-incubation condition)?
Answer: The value was “did not inhibit”.

Question: And the “inhibition of CYP2B6” value (CYP2B6)?
Answer: Its value is “did not inhibit”.
